The record followed here is ChEMBL document CHEMBL4346665, “Synthesis and evaluation of tetrahydroquinolin-2(1H)-one derivatives as novel anti-pancreatic cancer agents via targeting autophagy” (Eur J Med Chem, 2019).

Broadly, the inhibition is the percentage by which the read-out fell short of the control. A higher inhibition goes with strong suppression. As usually defined, the IC50 is the midpoint of a concentration-inhibition curve.

In experiment [1] the test system is PANC-1. Kind of experiment: Growth inhibition of human PANC1 cells in nutrient-deprived medium at 10 uM incubated for 24 hrs by MTT assay (reference value: 0.0 +/- 1.9%). Conditions: PANC-1, 24 h. It is filed as functional. (In general: Tetrazolium assays rely on reduction of a dye to a coloured formazan, in cell work by metabolically active cells.)
Experiment [2] relates to PANC-1. Kind of experiment: Growth inhibition of human PANC1 cells in nutrient-rich medium at 10 uM incubated for 24 hrs by MTT assay (reference value: 0.0 +/- 3.8%). Format: functional. Conditions: PANC-1, 24 h.
Experiment [3] concerns PANC-1. As to the kind of experiment: Growth inhibition of human PANC1 cells in nutrient-deprived medium incubated for 24 hrs by MTT assay. It is filed as functional, cell-based. Conditions: PANC-1, 24 h.
The test system of experiment [4] is PANC-1. As to the kind of experiment: Induction of apoptosis in human PANC1 cells in nutrient-deprived medium assessed as live cells at 5 uM incubated for 24 hrs by Annexin V-FITC/PI double staining based flow cytometric analysis (reference value: 85.75 to 96.8%). It is filed as functional. The essentials:
(§1)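 PANC-1 cells under NDC exposed 24 h at 5.0, 10.0 or 20.0 µM. Annexin V-FITC/PI double staining, flow cytometric quantification of live, early apoptotic, late apoptotic and necrotic fractions. Arctigenin as positive control.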
For orientation: A flow cytometer gives signals particle by particle.

The subject of experiment [5] is PANC-1. Kind of experiment: Induction of apoptosis in human PANC1 cells in nutrient-deprived medium assessed as early apoptotic cells at 5 uM incubated for 24 hrs by Annexin V-FITC/PI double staining based flow cytometric analysis (reference value: 0.22 to 14.25%). It is filed as functional. Put shortly: as §1
Experiment [6] relates to PANC-1. As to the kind of experiment: Induction of apoptosis in human PANC1 cells in nutrient-deprived medium assessed as late apoptotic cells at 5 uM incubated for 24 hrs by Annexin V-FITC/PI double staining based flow cytometric analysis (reference value: 0 to 0.9%). Format: functional. The essentials: as §1
The subject of experiment [7] is PANC-1. Kind of experiment: Induction of apoptosis in human PANC1 cells in nutrient-deprived medium assessed as necrotic cells at 5 uM incubated for 24 hrs by Annexin V-FITC/PI double staining based flow cytometric analysis (reference value: 0 to 2.8%). It is filed as functional. Put shortly:
as §1

Experiment [8] has as its system PANC-1. As to the kind of experiment: Induction of apoptosis in human PANC1 cells in nutrient-deprived medium assessed as live cells at 10 uM incubated for 24 hrs by Annexin V-FITC/PI double staining based flow cytometric analysis (reference value: 85.75 to 96.8%). It is filed as functional. The essentials: as §1
The test system of experiment [9] is PANC-1. Kind of experiment: Induction of apoptosis in human PANC1 cells in nutrient-deprived medium assessed as early apoptotic cells at 10 uM incubated for 24 hrs by Annexin V-FITC/PI double staining based flow cytometric analysis (reference value: 0.22 to 14.25%). Format: functional. Put shortly:
as §1

In experiment [10] the test system is PANC-1. As to the kind of experiment: Induction of apoptosis in human PANC1 cells in nutrient-deprived medium assessed as late apoptotic cells at 10 uM incubated for 24 hrs by Annexin V-FITC/PI double staining based flow cytometric analysis (reference value: 0 to 0.9%). It is filed as functional. Put shortly:
as §1

For experiment [11], the system named is PANC-1. Kind of experiment: Induction of apoptosis in human PANC1 cells in nutrient-deprived medium assessed as necrotic cells at 10 uM incubated for 24 hrs by Annexin V-FITC/PI double staining based flow cytometric analysis (reference value: 0 to 2.8%). Format: functional. The essentials:
as §1

Experiment [12] relates to PANC-1. Kind of experiment: Induction of apoptosis in human PANC1 cells in nutrient-deprived medium assessed as live cells at 20 uM incubated for 24 hrs by Annexin V-FITC/PI double staining based flow cytometric analysis (reference value: 85.75 to 96.8%). It is filed as functional. The essentials:
as §1

Experiment [13] has as its system PANC-1. Kind of experiment: Induction of apoptosis in human PANC1 cells in nutrient-deprived medium assessed as early apoptotic cells at 20 uM incubated for 24 hrs by Annexin V-FITC/PI double staining based flow cytometric analysis (reference value: 0.22 to 14.25%). It is filed as functional. Put shortly: as §1
Experiment [14] concerns PANC-1. As to the kind of experiment: Induction of apoptosis in human PANC1 cells in nutrient-deprived medium assessed as late apoptotic cells at 20 uM incubated for 24 hrs by Annexin V-FITC/PI double staining based flow cytometric analysis (reference value: 0 to 0.9%). It is filed as functional. Put shortly:
as §1

The test system of experiment [15] is PANC-1. As to the kind of experiment: Induction of apoptosis in human PANC1 cells in nutrient-deprived medium assessed as necrotic cells at 20 uM incubated for 24 hrs by Annexin V-FITC/PI double staining based flow cytometric analysis (reference value: 0 to 2.8%). It is filed as functional. Put shortly:
as §1

For the molecule `CC(C)=CCC1Cc2c(OC(=O)Nc3ccc(F)c(F)c3)cc(=O)n(CCCO)c2CC1(C)C` (stereo unspecified), the inhibition at 10 µM turned out to be 76.7% in [1] and 0% in [2]. In addition, in experiment [3], the IC50 was determined as 7.3 µM.

In the case of `CC(C)=CCC/C(C)=C/CC1Cc2c(OCCCNC(=O)c3ccco3)cc(=O)n(CCCO)c2CC1(C)C` (stereo unspecified), the inhibition at 10 µM stood at 69.5% in experiment [1] and 2.8% in [2]. This molecule registered an IC50 in experiment [3] of 5.2 µM.

Consider `COc1cc(C[C@H]2C(=O)OC[C@@H]2Cc2ccc(OC)c(OC)c2)ccc1O` [ARCTIGENIN], for which the inhibition at 10 µM in [1] is 79.1%; in [2], 66.8%. In experiment [3], inhibition was half-maximal at 2.2 µM (IC50). Also, the Activity in [4] stood at 8.66%; in experiment [5], 1.43%; in [6], 83.08%; in experiment [7], 6.84%; in experiment [8] it was 4.13%; in experiment [9] it was 1.03%. For the same molecule, the Activity in experiment [10] amounted to 89.2%; in experiment [11] it was 5.64%; in [12] it was 2.23%; in [13], 1.06%; in [14], 90.44%; in [15], 6.29%.
